Assay results reported in publication PMC7347020 (Science (New York, N.Y.), 2020).
Like-named read-outs stand apart in the source and are kept apart here.

Assays:
PARP-1 [1] = target: T1, PARP-1 (Homo sapiens, UniProt P09874); test: Classification of PARPi by allosteric effects; conditions: based on HXMS and DNA binding studies
CATΔHD [2] = conditions: cited from earlier work
WT PARP-1 = WT PARP-1 (Homo sapiens, UniProt P09874); test: FP DNA competition; type: binding; conditions: WT PARP-1, with or without inhibitor
PARP-1 W318R [3] = target: T2, PARP-1 W318R (Homo sapiens, UniProt P09874, W318R); test: HXMS of PARP-1 W318R/SSB-DNA; conditions: W318R mutant
CATΔHD [4] = test: DSF thermal stability, CATΔHD; type: binding
In short: (§1)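 Protein melting temperature was measured by differential scanning fluorimetry with and without test compound. ΔTM was taken as TM with compound minus TM without compound.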

PARP-1 D766/770A [5] = target: T3, PARP-1 D766/770A (Homo sapiens, UniProt P09874, D766A/D770A); test: HXMS of PARP-1 D766/770A/SSB-DNA; conditions: D766/770A mutant
In short: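 PARP-1 (2.6 μM) was mixed with SSB-DNA (5 μM) and, where applicable, inhibitor (5.2 μM). Deuterium on-exchange ran at RT in 10 mM HEPES pD 7.0, 150 mM NaCl (final 75% D2O). Samples were quenched in ice-cold buffer, frozen in liquid nitrogen, pepsin-digested, separated on C18 and analysed by electrospray MS for per-peptide deuteration.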

PARP-1 R591C [6] = target: T4, PARP-1 R591C (Homo sapiens, UniProt P09874, R591C); test: HXMS of PARP-1 R591C/SSB-DNA; conditions: R591C mutant
PARP-1 W318R [7] = target: T2, PARP-1 W318R; test: FP DNA competition, W318R mutant; type: binding
In short: (§2)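 Fluorescence polarization competition used FAM-labeled SSB-DNA bound by the PARP-1 variant, challenged with unlabeled SSB-DNA, with or without test compound.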

PARP-1 [8] = target: T1, PARP-1; test: SPR dissociation kinetics of PARP-1 from SSB-DNA; type: binding
PARP-1 [9] = target: T1, PARP-1; conditions: cited from earlier work
PARP-1 [10] = target: T1, PARP-1; test: FP DNA binding affinity of PARP-1 for SSB-DNA
PARP-1 [11] = target: T1, PARP-1; test: HXMS of WT PARP-1/SSB-DNA complex; conditions: PARP-1/SSB-DNA complex with versus without inhibitor
PARP-1 CAT = PARP-1 CAT (Homo sapiens, UniProt P09874); test: DSF thermal stability, CAT domain; type: binding
In short: as §1

PARP-1 D766/770A [12] = target: T3, PARP-1 D766/770A; test: FP DNA competition, D766/770A mutant; type: binding
In short: as §2

PARP-1 R591C [13] = target: T4, PARP-1 R591C; test: FP DNA competition, R591C mutant; type: binding
In short: as §2

[14] = tested on: parental or PARP-1−/− cells; test: Survival assay, parental or PARP-1−/− cells; type: cell-based; conditions: low concentrations; parental versus PARP-1−/−
PARP-1 [15] = target: T1, PARP-1; test: PARP-1 catalytic inhibition; type: biochemical; conditions: catalytic inhibitory potency; not shown
CAPAN-1 cells = test: Cell survival assay, CAPAN-1; type: cell-based; conditions: cell survival experiment
[16] = tested on: CAL51 PARP-1−/− cells transfected with PARP-1-GFP; test: Microirradiation assay, PARP-1-GFP residence at DNA damage sites; type: cell-based
[17] = tested on: ADP-ribosylation activity in cells; test: Measurement of PAR in cells; type: cell-based; conditions: 0.01, 0.1, 1 and 10 μM, 0.01% MMS
In short: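 Cells were co-treated with test compound and 0.01% MMS. Cellular poly(ADP-ribose) was detected by western blot with an anti-pan-ADP-ribose binding reagent.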

[18] = tested on: SUM149PT-BRCA1mut and SUM149PT-BRCA1rev cells; test: Cell survival assay, SUM149PT-BRCA1mut versus SUM149PT-BRCA1rev; type: cell-based
[19] = tested on: MMS-treated CAPAN-1 cells; test: Chromatin fractionation assay; type: cell-based; conditions: 1, 10 and 25 μM, 0.01% MMS
In short: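 Chromatin fractionation measured chromatin-bound PARP-1 in cells exposed to 0.01% MMS, with or without test compound.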

[20] = tested on: MMS-treated CAPAN-1 cells; conditions: cited from earlier work

Chain of WT PARP-1 (P09874 whole entry): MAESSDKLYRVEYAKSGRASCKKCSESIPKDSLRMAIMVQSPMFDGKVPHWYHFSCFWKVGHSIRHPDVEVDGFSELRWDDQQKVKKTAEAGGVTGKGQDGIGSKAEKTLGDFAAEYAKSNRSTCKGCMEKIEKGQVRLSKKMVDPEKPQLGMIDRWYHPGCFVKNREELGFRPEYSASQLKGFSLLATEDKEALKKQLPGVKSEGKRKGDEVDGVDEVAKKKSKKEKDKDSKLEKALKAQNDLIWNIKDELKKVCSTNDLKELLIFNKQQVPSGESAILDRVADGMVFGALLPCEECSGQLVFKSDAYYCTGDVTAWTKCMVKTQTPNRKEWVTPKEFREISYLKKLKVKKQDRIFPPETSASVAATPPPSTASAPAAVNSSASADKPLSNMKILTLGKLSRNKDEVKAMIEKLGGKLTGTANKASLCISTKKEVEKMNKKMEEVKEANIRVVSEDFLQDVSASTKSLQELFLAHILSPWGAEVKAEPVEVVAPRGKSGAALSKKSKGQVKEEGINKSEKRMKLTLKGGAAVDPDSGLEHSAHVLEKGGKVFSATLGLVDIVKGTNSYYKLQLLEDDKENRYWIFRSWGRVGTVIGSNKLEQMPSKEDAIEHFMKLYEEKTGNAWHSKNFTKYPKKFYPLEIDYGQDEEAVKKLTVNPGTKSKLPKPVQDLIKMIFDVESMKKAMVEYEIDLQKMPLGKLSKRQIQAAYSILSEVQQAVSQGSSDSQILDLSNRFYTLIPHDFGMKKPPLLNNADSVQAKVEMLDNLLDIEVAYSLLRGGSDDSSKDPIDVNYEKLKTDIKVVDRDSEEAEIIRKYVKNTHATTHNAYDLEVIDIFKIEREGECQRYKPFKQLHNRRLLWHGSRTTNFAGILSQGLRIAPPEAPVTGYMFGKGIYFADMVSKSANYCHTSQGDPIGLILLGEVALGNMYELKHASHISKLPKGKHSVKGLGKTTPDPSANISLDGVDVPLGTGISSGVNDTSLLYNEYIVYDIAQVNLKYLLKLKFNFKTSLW
T1 sequence (P09874 whole entry): as above
T3 sequence (P09874 whole entry D766A/D770A): as the sequence (P09874 whole entry) above, with D766A, D770A counted along it
T2 sequence (P09874 whole entry W318R): as the sequence (P09874 whole entry) above, with W318R counted along it
T4 sequence (P09874 whole entry R591C): as the sequence (P09874 whole entry) above, with R591C counted along it
Chain of PARP-1 CAT (P09874 661-1014 limits assumed): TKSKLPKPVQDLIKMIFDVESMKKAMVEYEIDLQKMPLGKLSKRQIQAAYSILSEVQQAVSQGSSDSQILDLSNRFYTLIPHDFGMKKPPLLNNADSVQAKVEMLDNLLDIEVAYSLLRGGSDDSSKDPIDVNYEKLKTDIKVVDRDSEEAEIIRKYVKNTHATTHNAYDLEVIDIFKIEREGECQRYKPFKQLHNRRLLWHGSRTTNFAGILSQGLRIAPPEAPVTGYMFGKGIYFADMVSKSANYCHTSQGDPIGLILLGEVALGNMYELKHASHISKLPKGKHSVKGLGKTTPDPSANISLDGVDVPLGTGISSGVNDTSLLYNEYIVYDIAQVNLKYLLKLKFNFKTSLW

NC(=O)c1cccc([C@@H]2O[C@H](COP(=O)(O)OP(=O)(O)OC[C@H]3O[C@@H](n4cnc5c(N)ncnc54)[C@H](O)[C@@H]3O)[C@@H](O)[C@H]2O)c1 [BAD, benzamide adenine dinucleotide]
PARPi type by allosteric effect (PARP-1 [1]): Type I
binding to CAT versus CATΔHD (CATΔHD [2]): only bind to CATΔHD

Nc1ncnc2c1ncn2[C@@H]1O[C@H](C(=O)N2CCN(CC(=O)Nc3cccc4c3CNC4=O)CC2)[C@@H](O)[C@H]1O [EB-47]
PARP-1 retention on SSB-DNA (WT PARP-1): increased the retention of WT PARP-1 on DNA
PARPi type by allosteric effect (PARP-1 [1]): Type I
allosteric effect on PARP-1 (HX changes) (PARP-1 W318R [3]): destabilization of the αB and αF helices of the HD
binding to CATΔHD (CATΔHD [4]): bound
allosteric effect on PARP-1 (HX changes) (PARP-1 D766/770A [5]): no longer influenced PARP-1 allostery
allosteric effect on PARP-1 (HX changes) (PARP-1 R591C [6]): destabilization of the αB and αF helices of the HD
PARP-1 retention on SSB-DNA (PARP-1 W318R [7]): unaffected
influence on dissociation (kd) of PARP-1 from a DNA break (in words) (PARP-1 [8]): markedly slowed release from DNA
affinity for PARP-1 (PARP-1 [9]): nM range
influence on PARP-1 SSB DNA binding affinity (in words) (PARP-1 [10]): large increase in SSB DNA binding affinity
allosteric effect on PARP-1 (HX changes) (PARP-1 [11]): highly localized destabilization of the helical domain (HD)
binding to PARP-1 CAT (PARP-1 CAT): bound
PARP-1 release from / retention on a DNA break (PARP-1 D766/770A [12]): insensitive
PARP-1 retention on SSB-DNA (PARP-1 R591C [13]): unaffected

NC(=O)c1ccc[n+]([C@@H]2O[C@H](COP(=O)([O-])OP(=O)(O)OC[C@H]3O[C@@H](n4cnc5c(N)ncnc54)[C@H](O)[C@@H]3O)[C@@H](O)[C@H]2O)c1 [NAD^+]
binding to CAT versus CATΔHD (CATΔHD [2]): only bind to CATΔHD

COC(=O)c1cnc(N2CCN(C(=O)c3ccc(-c4nc5c(C(N)=O)cccc5[nH]4)cc3)CC2)nc1 [UKTT15]
PARP-1 retention on SSB-DNA (WT PARP-1): strong PARP-1 retention on a DNA break
PARP-1 dependence of cell killing [14]: required PARP-1 expression
PARPi type by allosteric effect (PARP-1 [1]): Type I
IC50 (PARP-1 [15]): 2.6 nM
killing of CAPAN-1 cells (CAPAN-1 cells): more efficient than veliparib
PARP-1-GFP residence time at sites of UV laser-induced damage [16]: increase in the PARP-1-GFP residence time
inhibition of ADP-ribosylation activity in cells (PAR levels) [17]: not better than veliparib
increase in PARP-1 affinity for DNA relative to no inhibitor (PARP-1 [10]; WT PARP-1): 3.5 fold
allosteric effect on PARP-1 (HX changes) (PARP-1 [11]): profound changes to the HX behavior of PARP-1
BRCA selectivity of cell killing [18]: killing of the SUM149-BRCA1mut cells at a lower concentration compared to the SUM149PT-BRCA1rev cells
PARP-1 release from / retention on a DNA break (PARP-1 D766/770A [12]): still retained on DNA
PARP-1 trapping on DNA in cells [19]: increased ability to trap PARP-1 on DNA

NC(=O)c1cccc2cn(-c3ccc([C@@H]4CCCNC4)cc3)nc12 [niraparib]
PARPi type by allosteric effect (PARP-1 [1]): Type III
influence on dissociation (kd) of PARP-1 from a DNA break (in words) (PARP-1 [8]): slightly accelerated release
decrease in PARP-1 SSB DNA binding affinity (PARP-1 [10]): 3–5 fold
allosteric effect on PARP-1 (HX changes) (PARP-1 [11]): stronger allosteric effects to the HD

CNCc1ccc(-c2[nH]c3cc(F)cc4c3c2CCNC4=O)cc1 [rucaparib]
PARPi type by allosteric effect (PARP-1 [1]): Type III
influence on dissociation (kd) of PARP-1 from a DNA break (in words) (PARP-1 [8]): slightly accelerated release
decrease in PARP-1 SSB DNA binding affinity (PARP-1 [10]): 3–5 fold
allosteric effect on PARP-1 (HX changes) (PARP-1 [11]): stronger allosteric effects to the HD

Cn1ncnc1[C@H]1c2n[nH]c(=O)c3cc(F)cc(c23)N[C@@H]1c1ccc(F)cc1 [talazoparib]
PARP-1 trapping in cells [20]: most efficient trapper of the clinical inhibitors

C[C@]1(c2nc3c(C(N)=O)cccc3[nH]2)CCCN1 [veliparib]
PARP-1 retention on SSB-DNA (WT PARP-1): not significant
PARPi type by allosteric effect (PARP-1 [1]): Type III
influence on dissociation (kd) of PARP-1 from a DNA break (in words) (PARP-1 [8]): slightly accelerated release
decrease in PARP-1 SSB DNA binding affinity (PARP-1 [10]): 3–5 fold
allosteric effect on PARP-1 (HX changes) (PARP-1 [11]): stronger allosteric effects to the HD
PARP-1 trapping in cells ([20]; chromatin fractionation): poor PARP-1 trapper
